# Compound activity deposited in PubChem by Johns Hopkins Ion Channel Center.
# KCNQ1 pot = potentiates or activates the human KCNQ1 potassium channel | CHO-K1 KCNQ1, thallium flux FluxOR fluorescence; stronger effect = higher value | 310,000 compounds, 0.35% hits | AID 2648 | B-score at 10 µM | P51787;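 active means fluorescence ratio B-score, a plate-corrected score, at least three library SD, with initial intensity B-score within 5 SD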
#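 System: CHO-K1 cells stably expressing KCNQ1 / Medium: assay buffer for compound exposure, DMSO matched across wells / Reagent: thallium- and potassium-containing depolarizing buffer / Compound: one concentration, matched DMSO / Incubation: 20 min compound pretreatment at room temperature / Measured by: kinetic FluxOR fluorescence, 10 s baseline plus 110 s post-stimulus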
# KCNK9 inh = blocks the human KCNK9 two-pore domain potassium channel; Q9NPC2; HEK293 KCNK9, FluxOR thallium flux fluorescence; stronger effect = lower value; B-score at 10 µM; 310,000 compounds, 1.2% hits; AID 488922;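 active means ratio B-score over 3 SD below the library mean, with starting fluorescence within 5 SD of its mean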;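 further: negative B-score means less thallium flux so channel inhibition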
# KCNQ1 inh = human KCNQ1 channel inhibition; P51787; CHO-K1 KCNQ1, FluxOR thallium flux fluorescence; stronger effect = higher value; B-score at 10 µM; 310,000 compounds, 1.3% hits;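 active means compounds whose thallium flux B-score, printed positive for inhibition, exceeds three library SD while starting fluorescence stays within three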;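 further: channel opened by potassium depolarization with thallium stimulus after 20 min compound exposure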
# Kir21 block = Kir2.1 (mouse) channel inhibition; P35561; HEK293-Kir2.1, FluxOR thallium flux fluorescence; stronger effect = lower value; B-score at 10 µM; 310,000 compounds, 0.85% hits;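 active means fluorescence ratio B-score at or below minus 3 SD of library scores, with starting-brightness B-score within 2 SD, cut at about -4.2 in these data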;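 further: channel flux triggered by added potassium and thallium sulfate stimulus; B-score of peak minus minimum fluorescence over baseline after thallium stimulus; more negative B-score means stronger Kir2.1 block with less thallium influx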
# Target sequence (P35561 whole entry, looked up): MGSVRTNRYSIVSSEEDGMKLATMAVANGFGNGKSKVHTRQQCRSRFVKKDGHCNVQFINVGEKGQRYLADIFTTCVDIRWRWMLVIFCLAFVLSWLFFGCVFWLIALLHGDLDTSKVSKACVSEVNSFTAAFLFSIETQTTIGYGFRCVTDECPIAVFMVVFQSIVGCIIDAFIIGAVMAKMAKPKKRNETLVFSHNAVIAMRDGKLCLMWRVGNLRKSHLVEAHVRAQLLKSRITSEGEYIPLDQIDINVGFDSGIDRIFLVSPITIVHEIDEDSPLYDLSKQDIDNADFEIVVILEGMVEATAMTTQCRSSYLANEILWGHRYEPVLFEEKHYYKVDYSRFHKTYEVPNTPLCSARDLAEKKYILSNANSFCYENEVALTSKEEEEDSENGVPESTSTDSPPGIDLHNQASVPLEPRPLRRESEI
# hERG rescue = shields human hERG channel from block by proarrhythmic agents | Q12809 | CHO-hERG, FluxOR thallium flux, dofetilide IC70 present | activation (rescue from dofetilide block), less the hit threshold, % at 10 µM | 310,000 compounds, 0.51% hits | AID 1511;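 active means activation above the mean of controls blocked by dofetilide plus 5 SD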;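 further: thallium influx through hERG after potassium depolarization seen as dye fluorescence rise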
# KCNK3 block = human KCNK3 channel inhibition, primary screen. O14649. CHO-KCNK3 thallium flux, FluxOR fluorescence; stronger effect = lower value. B-score at 10 µM. 340,000 compounds, 0.84% hits. AID 602410;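 active means B-score under library mean minus 4 SD, starting fluorescence ratio at most library mean plus 5 SD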;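 further: more negative B-score means stronger inhibition of thallium flux through KCNK3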
# KCNK9 inh conf = human KCNK9 inhibitor confirmation. inhibition, % at 10 µM. shares compounds with KCNK9 inh. 4,900 compounds, 43% hits. HEK293 KCNK9 cells, FluxOR thallium flux fluorescence;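 active means thallium signal inhibited by more than 5 SD of the compound-free buffer control wells, on both duplicate plates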;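 further: 0% = assay buffer control wells without compound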
# Kir2-1 spec = tests whether KCNK9 modulators also affect mouse Kir2.1. Kir2.1 cells, FluxOR thallium flux fluorescence. shares compounds with KCNK9 inh. inhibition, % at 10 µM. 4,900 compounds, 4% hits. AID 492993;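 active means thallium signal drop more than 5 SD beyond the mean of the no-compound control wells, seen in both duplicate plates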;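 further: signal is fluorescence rise after thallium addition divided by baseline fluorescence; plate controls were assay buffer only for no effect and full block by chlorpromazine control for full effect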
# KCNK9 uninduced = non-induced cell nonspecific activity of KCNK9 modulators. shares compounds with KCNK9 inh. non-induced KCNK9-HEK293, FluxOR thallium flux. 4,900 compounds, 40% hits. inhibition, % at 10 µM;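 active means thallium signal drop beyond 5 SD of the untreated control mean, on both duplicate plates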;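 further: plate controls were buffer only IC0 wells for no effect and SID17386958 at its maximal inhibitory level for full effect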
# Starred values were filed as active, the others as inactive; i = inactive; . = no result given. Only some compounds are listed: those with a hit (about 3.7% of all), similar ones and a draw of the others.
SMILES,KCNQ1 pot,KCNK9 inh,KCNQ1 inh,Kir21 block,hERG rescue,KCNK3 block,KCNK9 inh conf,Kir2-1 spec,KCNK9 uninduced
C[C@H](NC(=O)c1nc[nH]c1C(=O)N[C@H](C)c1ccccc1)C(=O)OC(C)(C)C,i,i,i,0.68,-11.2,i,.,.,.
CC(C)(C)n1nnnc1C(c1ccc(C(F)(F)F)cc1)N(Cc1ccc(F)cc1)Cc1ccco1 (stereo not drawn),i,-10.5*,i,1.17,-4.7,i,41.5%*,i,31.0%*
COc1ccc(C(=O)/C=C/NCc2ccc(F)cc2)cc1OC,i,i,i,-1.33,-10.2,i,.,.,.
O=C(NC(c1ccc(Cl)cc1)c1c(O)ccc2ccccc12)c1ccccc1 (stereo not drawn),.,.,.,.,.,i,.,.,.
COc1ccccc1NC(=O)CSc1nccn1Cc1ccccc1,i,i,i,-3.41,-7.6,i,.,.,.
O=C(c1ccccc1)c1ccc(OCCOCCN2CCN(Cc3ccccc3)CC2)cc1,i,i,i,-1.88,-24.6,i,i,i,i
CN(CC(=O)Nc1ccc(Cl)cc1)C(=O)CNC(=O)Cc1cccc2ccccc12,.,.,.,.,.,i,.,.,.
O=C(CCc1ccccc1)N1CCCC(Nc2ccc(F)cc2)C1 (stereo not drawn),i,i,i,-0.66,-6.1,i,i,i,i
CC(=O)Nc1cccc(NC(=O)c2cccc(S(=O)(=O)N3CCN(Cc4ccccc4)CC3)c2)c1,i,i,i,0.07,-10.6,i,.,.,.
Cc1ccccc1Cn1cc(S(=O)(=O)c2ccc(C(C)C)cc2)c(=O)c2cc3c(cc21)OCO3,i,i,i,1.43,-7.8,i,.,.,.
CCOc1ccc(CC(=O)NNC(=S)NC)cc1Br,i,i,i,0.5,-4.1,i,.,.,.
O=C(COc1ccc2c(c1)OCO2)Nc1ccccc1F,i,i,i,0.49,-9.6,i,.,.,.
CC1Cc2ccccc2N1S(=O)(=O)c1cccc(C(=O)NCc2ccccn2)c1 (stereo not drawn),.,.,.,.,.,i,.,.,.
CC(C)N(Cc1ccccc1)C(=O)CN1C(=O)NC2(CCCC2)C1=O,.,.,.,.,.,i,.,.,.
CC1=C(C(=O)Nc2ccccc2C)C(c2ccc(C)o2)N2C(=O)CSC2=N1 (stereo not drawn),i,-8.28*,i,-0.36,-5.7,i,38.5%*,i,51.0%*
CC1CCN(S(=O)(=O)c2ccc(NC(=O)c3cccs3)cc2)CC1,i,i,i,-2.25,-6.8,i,.,.,.
CC(C)NC(=O)c1c(CSc2ccc(Cl)cc2)noc1C(=O)NCc1ccccc1,i,i,i,-0.23,-14.0,i,i,i,i
Cc1ccccc1C(C)NS(=O)(=O)c1ccc2c(c1)OCCO2 (stereo not drawn),.,.,.,.,.,i,.,.,.
COc1ccccc1C(=O)COC(=O)c1cccc(S(=O)(=O)N2CCCC2)c1,i,i,i,1.32,-17.2,i,.,.,.
COc1ccc(CCNc2oc(Cc3cccc4ccccc34)nc2C#N)cc1OC,i,-8.23*,i,-2.52,-2.2,i,40.5%*,37.0%*,27.0%*
Cn1c(CCCOc2ccc(Cl)cc2Cl)nnc1SCC(=O)Nc1ccc(F)c(Cl)c1,i,i,i,1.49,-8.9,i,i,i,i
O=C(O)c1ccccc1C(=O)Nc1ccc(Oc2ccc3ccccc3c2)cc1,i,i,i,-0.57,-2.2,i,i,i,i
Cc1ccc2nc(N3C(=O)C(O)=C(C(=O)c4ccc(C)o4)C3c3ccc(O)cc3)sc2c1 (stereo not drawn),.,.,.,.,.,i,.,.,.
Cc1ccc(O)c(CNc2cccc3cccnc23)c1,i,-9.71*,i,0.35,-17.4,i,60.5%*,i,36.0%*
N/C(CC(=O)Nc1ccc(F)cc1F)=N\OC(=O)c1cccs1,i,i,i,0.18,-6.1,i,i,i,i
SMILES,KCNQ1 pot,KCNK9 inh,KCNQ1 inh,Kir21 block,hERG rescue,KCNK3 block,KCNK9 inh conf,Kir2-1 spec,KCNK9 uninduced
CCN(c1ccccc1)S(=O)(=O)c1cc([N+](=O)[O-])ccc1N,i,-10.6*,i,-6.98*,-8.3,i,41.0%*,31.0%*,33.0%*
CCCNC(=O)COC(=O)c1cc(-c2ccc(OC)cc2)nc2ccccc12,i,i,i,0.1,-5.2,i,.,.,.
Cc1cccc2nc(-c3ccccc3)nc(N3CCC(O)(c4ccc(Cl)cc4)CC3)c12,i,-10.3*,i,-0.18,-5.2,i,61.0%*,i,32.5%*
c1ccc2c(c1)OCC(c1csc3ncnc(N4CCCCC4)c13)O2 (stereo not drawn),i,-13.2*,i,-0.16,-7.7,i,44.5%*,i,32.5%*
CCn1c(SCc2cccc(C)c2)nnc1-c1ccccc1,i,i,i,-6.07*,-13.9,i,i,i,i
Cc1c(Br)cccc1NC(=O)c1sccc1-n1cccc1,i,i,i,0.05,2.6,i,.,.,.
N/C(Cc1ccc(Cl)cc1Cl)=N\OC(=O)c1cccs1,i,i,i,-0.09,-18.9,i,.,.,.
O=C(NCCCCc1ccccc1)C12CN(Cc3ccccc3)CC1C(c1cccc([N+](=O)[O-])c1)=NO2 (stereo not drawn),i,i,i,-0.01,-7.5,i,i,i,i
COc1ccc(OC)c(NC(=O)CSCc2cnn(-c3ccccc3)c2-n2cccc2)c1,i,i,i,-4.26*,-10.9,i,i,i,29.0%*
COc1ccc(S(=O)(=O)N2CCc3ccccc32)cc1C(=O)NCc1ccco1,.,.,.,.,.,i,.,.,.
COc1cccc(/C=N/NC(=O)c2nc(-c3ccccc3)cc(-c3ccccc3)n2)c1O,i,-8.64*,i,1.62,-27.8,i,i,i,i
CCCn1ccnc1SCC(=O)Nc1c(C)n(C)n(-c2ccccc2)c1=O,.,.,.,.,.,i,.,.,.
CCOc1ccc(CCNC(=O)CCNC(=O)c2ccc(Br)cc2)cc1OCC,i,i,i,-0.48,-9.4,i,.,.,.
